Measurements taken from ChEMBL document CHEMBL4689842, “EUbOPEN Chemogenomics Library wave 1” (2021).
Several values for one entry are separate records, joined by “and”; a condition that tells them apart may be missing. Equal values may be shown once.

Test system: U2OS
Assay: Multiplex assay against U2OS
Assay type: toxicity, cell-based
Conditions: human
In short: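 Per cents of healthy-nucleus cells form the tubulin, mitochondrial-mass and membrane-permeability phenotype values. Live cells were stained at seeding with Hoechst33342, BioTracker Green Microtubule Cytoskeleton Dye, MitoTracker Red and Annexin V Alexa Fluor 680. After compound addition they were imaged on a CQ1 microscope at 37°C and 5% CO2, and CellPathfinder machine-learning gating split them into Hoechst high-intensity objects or normal cells, normal cells into healthy, pyknosed or fragmented nuclei, and pyknosed cells into mitotic or apoptotic.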

[1] = 12 h, 1 µM, compound concentration 1 uM, replicate 1
[2] = 12 h, 1 µM, compound concentration 1 uM, replicate 2
[3] = 12 h, 10 µM, compound concentration 10 uM, replicate 1
[4] = 12 h, 10 µM, compound concentration 10 uM, replicate 2
[5] = 24 h, 1 µM, compound concentration 1 uM, replicate 1
[6] = 24 h, 1 µM, compound concentration 1 uM, replicate 2
[7] = 24 h, 10 µM, compound concentration 10 uM, replicate 1
[8] = 24 h, 10 µM, compound concentration 10 uM, replicate 2
[9] = 48 h, 1 µM, compound concentration 1 uM, replicate 1
[10] = 48 h, 1 µM, compound concentration 1 uM, replicate 2
[11] = 48 h, 10 µM, compound concentration 10 uM, replicate 1
[12] = 48 h, 10 µM, compound concentration 10 uM, replicate 2

CC(C)(C)NC[C@H](O)COc1nsnc1N1CCOCC1 [TIMOLOL]
Population Apoptotic (%) [1]: 77% | Population Fragmented Nuclei (%) [1]: 12% | Population Healthy Nuclei (%) [1]: 80% | Population Hoechst High Intensity Objects (%) [1]: 7% | Population Membrane Permeable-Phenotype (%) [1]: 4% | Population Mitochondria Different-Phenotype (%) [1]: 9% | Population Mitotic Cells (%) [1]: 22% | Population Pyknosed Nuclei (%) [1]: 7% | Population Tubulin-Different-Phenotype (%) [1]: 8% | Population Apoptotic (%) [2]: 100% | Population Fragmented Nuclei (%) [2]: 5% | Population Healthy Nuclei (%) [2]: 88% | Population Hoechst High Intensity Objects (%) [2]: 8% | Population Membrane Permeable-Phenotype (%) [2]: 8% | Population Mitochondria Different-Phenotype (%) [2]: 11% | Population Mitotic Cells (%) [2]: 0% | Population Normal (%) [2]: 92% | Population Pyknosed Nuclei (%) [2]: 5% | Population Tubulin-Different-Phenotype (%) [2]: 18% | Population Apoptotic (%) [3]: 30% | Population Fragmented Nuclei (%) [3]: 8% | Population Healthy Nuclei (%) [3]: 77% | Population Hoechst High Intensity Objects (%) [3]: 6% | Population Membrane Permeable-Phenotype (%) [3]: 6% | Population Mitochondria Different-Phenotype (%) [3]: 8% | Population Mitotic Cells (%) [3]: 69% | Population Normal (%) [3]: 93% | Population Pyknosed Nuclei (%) [3]: 14% | Population Tubulin-Different-Phenotype (%) [3]: 8% | Population Apoptotic (%) [4]: 33% | Population Healthy Nuclei (%) [4]: 79% | Population Hoechst High Intensity Objects (%) [4]: 3% | Population Membrane Permeable-Phenotype (%) [4]: 4% | Population Mitochondria Different-Phenotype (%) [4]: 7% | Population Mitotic Cells (%) [4]: 66% | Population Normal (%) [4]: 96% | Population Pyknosed Nuclei (%) [4]: 11% | Population Tubulin-Different-Phenotype (%) [4]: 4% | Population Apoptotic (%) [5]: 63% | Population Fragmented Nuclei (%) [5]: 10% | Population Healthy Nuclei (%) [5]: 82% | Population Hoechst High Intensity Objects (%) [5]: 4% | Population Mitochondria Different-Phenotype (%) [5]: 7% | Population Mitotic Cells (%) [5]: 36% | Population Normal (%) [5]: 95% | Population Tubulin-Different-Phenotype (%) [5]: 12% | Population Apoptotic (%) [6]: 50% | Population Fragmented Nuclei (%) [6]: 11% | Population Healthy Nuclei (%) [6]: 81% | Population Hoechst High Intensity Objects (%) [6]: 5% | Population Membrane Permeable-Phenotype (%) [6]: 2% | Population Mitochondria Different-Phenotype (%) [6]: 18% | Population Mitotic Cells (%) [6]: 50% | Population Normal (%) [6]: 94% | Population Pyknosed Nuclei (%) [6]: 6% | Population Tubulin-Different-Phenotype (%) [6]: 21% | Population Apoptotic (%) [7]: 20% | Population Fragmented Nuclei (%) [7]: 7% | Population Healthy Nuclei (%) [7]: 85% | Population Hoechst High Intensity Objects (%) [7]: 5% | Population Membrane Permeable-Phenotype (%) [7]: 5% | Population Mitochondria Different-Phenotype (%) [7]: 2% | Population Mitotic Cells (%) [7]: 80% | Population Normal (%) [7]: 94% | Population Pyknosed Nuclei (%) [7]: 6% | Population Tubulin-Different-Phenotype (%) [7]: 5% | Population Apoptotic (%) [8]: 41% | Population Healthy Nuclei (%) [8]: 81% | Population Hoechst High Intensity Objects (%) [8]: 2% | Population Membrane Permeable-Phenotype (%) [8]: 3% | Population Mitochondria Different-Phenotype (%) [8]: 5% | Population Mitotic Cells (%) [8]: 58% | Population Normal (%) [8]: 97% | Population Pyknosed Nuclei (%) [8]: 11% | Population Tubulin-Different-Phenotype (%) [8]: 4% | Population Apoptotic (%) [9]: 23% | Population Membrane Permeable-Phenotype (%) [9]: 1% | Population Mitochondria Different-Phenotype (%) [9]: 12% | Population Mitotic Cells (%) [9]: 76% | Population Tubulin-Different-Phenotype (%) [9]: 5% | Population Apoptotic (%) [10]: 42% | Population Fragmented Nuclei (%) [10]: 5% | Population Healthy Nuclei (%) [10]: 88% | Population Hoechst High Intensity Objects (%) [10]: 1% | Population Membrane Permeable-Phenotype (%) [10]: 13% | Population Mitochondria Different-Phenotype (%) [10]: 17% | Population Mitotic Cells (%) [10]: 57% | Population Normal (%) [10]: 98% | Population Pyknosed Nuclei (%) [10]: 5% | Population Tubulin-Different-Phenotype (%) [10]: 21% | Population Apoptotic (%) [11]: 46% | Population Fragmented Nuclei (%) [11]: 1% | Population Healthy Nuclei (%) [11]: 93% | Population Hoechst High Intensity Objects (%) [11]: 2% | Population Membrane Permeable-Phenotype (%) [11]: 1% | Population Mitochondria Different-Phenotype (%) [11]: 9% | Population Mitotic Cells (%) [11]: 53% | Population Normal (%) [11]: 97% | Population Tubulin-Different-Phenotype (%) [11]: 6% | Population Apoptotic (%) [12]: 27% | Population Fragmented Nuclei (%) [12]: 3% | Population Healthy Nuclei (%) [12]: 91% | Population Hoechst High Intensity Objects (%) [12]: 1% | Population Membrane Permeable-Phenotype (%) [12]: 4% | Population Mitochondria Different-Phenotype (%) [12]: 10% | Population Mitotic Cells (%) [12]: 72% | Population Normal (%) [12]: 98% | Population Pyknosed Nuclei (%) [12]: 4% | Population Tubulin-Different-Phenotype (%) [12]: 13%

CCC1=C[C@@H]2C[N@](C1)Cc1c([nH]c3ccccc13)[C@@](C(=O)OC)(c1cc3c(cc1OC)N(C)[C@H]1[C@@](O)(C(=O)OC)[C@H](OC(C)=O)[C@]4(CC)C=CCN5CC[C@]31[C@@H]54)C2.O=C(O)C(O)C(O)C(=O)O.O=C(O)C(O)C(O)C(=O)O [VINORELBINE TARTRATE]
Population Apoptotic (%) [1]: 55% and 29% | Population Fragmented Nuclei (%) [1]: 14% and 9% | Population Healthy Nuclei (%) [1]: 59% and 76% | Population Mitochondria Different-Phenotype (%) [1]: 34% and 22% | Population Mitotic Cells (%) [1]: 44% and 70% | Population Normal (%) [1]: 97% and 92% | Population Pyknosed Nuclei (%) [1]: 25% and 14% | Population Tubulin-Different-Phenotype (%) [1]: 26% | Population Fragmented Nuclei (%) [2]: 22% | Population Healthy Nuclei (%) [2]: 50% and 69% | Population Hoechst High Intensity Objects (%) [2]: 16% and 20% | Population Mitochondria Different-Phenotype (%) [2]: 30% | Population Mitotic Cells (%) [2]: 36% and 80% | Population Normal (%) [2]: 83% and 79% | Population Pyknosed Nuclei (%) [2]: 27% and 16% | Population Tubulin-Different-Phenotype (%) [2]: 45% and 34% | Population Apoptotic (%) [3]: 53% and 34% | Population Fragmented Nuclei (%) [3]: 14% and 8% | Population Healthy Nuclei (%) [3]: 74% and 76% | Population Hoechst High Intensity Objects (%) [3]: 6% and 8% | Population Mitochondria Different-Phenotype (%) [3]: 35% and 24% | Population Mitotic Cells (%) [3]: 46% and 65% | Population Normal (%) [3]: 93% and 91% | Population Pyknosed Nuclei (%) [3]: 11% and 14% | Population Tubulin-Different-Phenotype (%) [3]: 20% and 18% | Total Cell Count [3]: 168 and 185 | Population Fragmented Nuclei (%) [4]: 12% and 11% | Population Healthy Nuclei (%) [4]: 58% and 67% | Population Hoechst High Intensity Objects (%) [4]: 13% and 18% | Population Membrane Permeable-Phenotype (%) [4]: 56% and 20% | Population Mitochondria Different-Phenotype (%) [4]: 45% and 18% | Population Mitotic Cells (%) [4]: 40% and 82% | Population Normal (%) [4]: 86% and 81% | Population Pyknosed Nuclei (%) [4]: 29% and 21% | Population Tubulin-Different-Phenotype (%) [4]: 45% | Total Cell Count [4]: 132 and 78 | Population Apoptotic (%) [5]: 35% and 65% | Population Fragmented Nuclei (%) [5]: 20% and 14% | Population Healthy Nuclei (%) [5]: 49% and 56% | Population Hoechst High Intensity Objects (%) [5]: 1% and 3% | Population Membrane Permeable-Phenotype (%) [5]: 21% and 52% | Population Mitochondria Different-Phenotype (%) [5]: 26% and 37% | Population Mitotic Cells (%) [5]: 64% and 34% | Population Normal (%) [5]: 98% and 96% | Population Pyknosed Nuclei (%) [5]: 30% and 28% | Population Tubulin-Different-Phenotype (%) [5]: 41% and 34% | Population Apoptotic (%) [6]: 61% | Population Fragmented Nuclei (%) [6]: 30% and 22% | Population Healthy Nuclei (%) [6]: 36% and 59% | Population Hoechst High Intensity Objects (%) [6]: 11% and 15% | Population Membrane Permeable-Phenotype (%) [6]: 60% and 22% | Population Mitochondria Different-Phenotype (%) [6]: 40% | Population Mitotic Cells (%) [6]: 38% | Population Normal (%) [6]: 88% and 84% | Population Pyknosed Nuclei (%) [6]: 33% and 18% | Population Tubulin-Different-Phenotype (%) [6]: 62% and 31% | Population Apoptotic (%) [7]: 63% and 43% | Population Fragmented Nuclei (%) [7]: 18% and 14% | Population Healthy Nuclei (%) [7]: 55% | Population Hoechst High Intensity Objects (%) [7]: 7% and 4% | Population Membrane Permeable-Phenotype (%) [7]: 55% | Population Mitochondria Different-Phenotype (%) [7]: 29% and 33% | Population Mitotic Cells (%) [7]: 36% and 56% | Population Normal (%) [7]: 92% and 95% | Population Pyknosed Nuclei (%) [7]: 25% and 30% | Population Tubulin-Different-Phenotype (%) [7]: 29% and 34% | Total Cell Count [7]: 176 and 207 | Population Apoptotic (%) [8]: 82% and 47% | Population Fragmented Nuclei (%) [8]: 21% and 17% | Population Healthy Nuclei (%) [8]: 43% | Population Hoechst High Intensity Objects (%) [8]: 9% and 14% | Population Mitochondria Different-Phenotype (%) [8]: 43% and 22% | Population Normal (%) [8]: 90% and 85% | Population Pyknosed Nuclei (%) [8]: 34% and 26% | Population Tubulin-Different-Phenotype (%) [8]: 38% and 22% | Total Cell Count [8]: 147 and 90
